Data reported in ChEMBL document CHEMBL3596114, “SAR refinement of antileishmanial N(2),N(4)-disubstituted quinazoline-2,4-diamines” (Bioorg Med Chem, 2015).

Legend:
[1] = Cytotoxicity against mouse J774A.1 cells assessed as inhibition of cell viability after 72 hrs by MTT assay; assay type: cell-based; details: J774.A1, 72 h
Outline: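 J774A.1 murine macrophages were grown in RPMI with 10% FBS and penicillin/streptomycin at 37 °C, 5% CO2, and plated at 5 × 10^3 cells/well with serial compound dilutions for 72 h. MTT was added for 2 h, then cells were lysed with 10% SDS in 50% DMF for 3–5 h and read at 570 nm. EC50 came from a four-parameter fit, at least three independent experiments, podophyllotoxin control.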

Leishmania donovani [2] = test: Antileishmanial activity against […] forms of beta-lactamase expressing Leishmania donovani MHOM/ET/67/L82 infected in CD-1 mouse peritoneal macrophages assessed as inhibition of beta-lactamase activity after 3 days by spectrophotometer assay; assay type: functional, organism-based; details: MHOM/ET/67/L82, 72 h
Outline: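 Intracellular L. donovani assay in macrophages run by an earlier method, with amphotericin B as the control drug. EC50 is the mean ± standard deviation of at least three independent experiments. Where a mean could not be obtained, the value comes from at least two determinations.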

[3] = Selectivity index, ratio of EC50 for mouse J774A.1 cells to EC50 for of beta-lactamase expressing Leishmania donovani MHOM/ET/67/L82 infected in CD-1 mouse peritoneal macrophages
[4] = Cmax in Swiss-Webster mouse liver at 10 mg/kg, ip after 12 hrs by UPLC-MS/MS analysis; assay type: ADME, organism-based; set-up: dose 10 mg/kg, route intraperitoneal; details: read-out: Cmax
Outline: (§1)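 Male Swiss Webster mice got a single 10 mg/kg ip dose in DMSO/PEG400/ethanol/water vehicle. Liver and spleen were excised at 4 and 12 h, rinsed, frozen and homogenized in water (liver 3-fold, spleen 4-fold dilution). Tissue concentrations were measured by UPLC-MS/MS (calibration 0.025–25 μM), triplicate determinations.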

Mus musculus [5] = test: Toxicity in BALB/c mouse assessed as induction of adverse events at 30 mg/kg/day, ip administered for 5 days; assay type: organism-based; details: in vivo, 120 h
Outline: (§2)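 Female BALB/c mice were dosed ip daily for 5 days at 10 or 30 mg/kg/day and observed for adverse effects.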

Mus musculus [6] = test: Toxicity in BALB/c mouse assessed as induction of adverse events at 10 mg/kg/day, ip administered for 5 days; assay type: organism-based; details: in vivo, 120 h; outline: as §2
Plasma = test: Cmax in Swiss-Webster mouse plasma at 10 mg/kg, ip by UPLC-MS/MS analysis; assay type: ADME, organism-based; set-up: dose 10 mg/kg, route intraperitoneal; details: in vivo
Outline: (§3)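 Male Swiss Webster mice (20–25 g) got a single ip dose of 10 mg/kg in DMSO/PEG400/ethanol/water (0.5:5:1:3.5, v/v). Blood was drawn at 0.25–12 h, n = 3 per time point, and plasma was extracted with methanol-water plus internal standard. Samples were run by UPLC-MS/MS in SRM positive mode (calibration 0.025–25 μM). AUC, Cmax, Tmax, terminal t1/2 and Vz/F came from noncompartmental analysis.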

[7] = Tmax in Swiss-Webster mouse plasma at 10 mg/kg, ip by UPLC-MS/MS analysis; assay type: ADME, organism-based; outline: as §3
Spleen = test: Cmax in Swiss-Webster mouse spleen at 10 mg/kg, ip after 4 hrs by UPLC-MS/MS analysis; assay type: ADME, organism-based; set-up: dose 10 mg/kg, route intraperitoneal; details: in vivo; outline: as §1
[8] = Apparent volume of distribution in Swiss-Webster mouse plasma at 10 mg/kg, ip by UPLC-MS/MS analysis; assay type: ADME, organism-based; details: read-out: Vz/F; outline: as §3
Liver [9] = test: Half-life in mouse liver microsomes by UPLC analysis; assay type: ADME
Outline: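 Pooled mouse liver microsomes with NADPH were incubated and the parent compound quantified by UPLC-MS/MS. Half-life was obtained by fitting one-phase exponential decay to percent substrate remaining versus time.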

[10] = Cmax in Swiss-Webster mouse spleen at 10 mg/kg, ip after 12 hrs by UPLC-MS/MS analysis; assay type: ADME, organism-based; set-up: dose 10 mg/kg, route intraperitoneal; details: read-out: Cmax; outline: as §1
[11] = Half-life in Swiss-Webster mouse plasma at 10 mg/kg, ip by UPLC-MS/MS analysis; assay type: ADME, organism-based; outline: as §3
[12] = AUC in Swiss-Webster mouse plasma at 10 mg/kg, ip by UPLC-MS/MS analysis; assay type: ADME, organism-based; outline: as §3
Liver [13] = test: Cmax in Swiss-Webster mouse liver at 10 mg/kg, ip after 4 hrs by UPLC-MS/MS analysis; assay type: ADME, organism-based; set-up: dose 10 mg/kg, route intraperitoneal; details: in vivo; outline: as §1
Leishmania donovani [14] = test: Antileishmanial activity against Leishmania donovani infected in visceral leishmaniasis BALB/c mouse model assessed as reduction of liver parasitemia at 10 mg/kg/day, ip administered for 5 days; assay type: functional; details: 120 h
Outline: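 Acute murine visceral leishmaniasis model in female BALB/c mice (6–8 weeks). […] Liver parasitemia was expressed as % inhibition versus infected controls.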

| SMILES | EC50 [1] [µM] | EC50 (Leishmania donovani [2]) [µM] | selectivity ratio [3] | further results |
| --- | --- | --- | --- | --- |
| c1ccc(CNc2nc(NCc3ccccc3)c3ccccc3n2)cc1 | 5.5 | – | – | – |
| Cc1ccc(CNc2nc(NCc3ccc(C)cc3)c3ccccc3n2)cc1 | 2.9 | 1.1 | 2.6 | – |
| COc1ccc(CNc2nc(NCc3ccc(OC)cc3)c3ccccc3n2)cc1 | 2.2 | 6 | 0.37 | – |
| CNc1nc(NCc2ccco2)c2ccccc2n1 | – | > 25 | – | – |
| CC(C)Nc1nc(NCc2ccco2)c2ccccc2n1 | 17 | – | – | – |
| c1coc(CNc2nc(NC3CCC3)nc3ccccc23)c1 | – | > 25 | – | – |
| c1coc(CNc2nc(NC3CCCC3)nc3ccccc23)c1 | – | > 25 | – | – |
| c1coc(CNc2nc(NC3CCCCC3)nc3ccccc23)c1 | 5.3 | 4 | 1.3 | – |
| CNc1nc(NCc2ccco2)nc2ccccc12 | – | 20 | – | – |
| CC(C)Nc1nc(NCc2ccco2)nc2ccccc12 | 8.3 | 11 | 0.75 | – |
| CNc1nc(NC)c2ccccc2n1 | > 133 | 7.6 | > 17.5 | – |
| CNc1nc(NC(C)C)nc2ccccc12 | – | > 25 | – | – |
| CNc1nc(NCCO)nc2ccccc12 | – | > 25 | – | – |
| CNc1nc(NC2CCCC2)nc2ccccc12 | 39 | 4.4 | 8.9 | – |
| CCNc1nc(NC(C)C)nc2ccccc12 | > 30 | 6.3 | > 4.8 | – |
| CC(C)Nc1nc(NC(C)C)c2ccccc2n1 | > 30 | 2.3 | > 13 | – |
| CC(C)Nc1nc(NC2CC2)nc2ccccc12 | > 40 | 8 | > 5 | – |
| CC(C)Nc1nc(NC2CC2)c2ccccc2n1 | 31 | 6.1 | 5.1 | – |
| CC(C)Nc1nc(NCC2CCCO2)c2ccccc2n1 (stereo unspecified) | 46 | 8.9 | 5.2 | – |

| SMILES | EC50 [1] [µM] | EC50 (Leishmania donovani [2]) [µM] | selectivity ratio [3] | further results |
| --- | --- | --- | --- | --- |
| CC(C)Nc1nc(NCc2ccccc2)nc2ccccc12 | 7.2 | 0.38 | 19 | concentration at 12 h [4]: 0.54 µM; Activity (Mus musculus [5]): Toxic; Activity (Mus musculus [6]): Non-toxic; Cmax (Plasma): 2.15 µM; Tmax [7]: 0.25 h; Cmax (Spleen): 16.5 µM; Vd/F [8]: 1.15 L/kg; t1/2 (Liver [9]): 0.7 h; concentration at 12 h [10]: 0.18 µM; half-life [11]: 2.1 h; AUC(0-inf) [12]: 7.14 µM·h; Cmax (Liver [13]): 20.2 µM; inhibition in vivo at 10 mg/kg/day (Leishmania donovani [14]): 23.8% |
| CC(C)Nc1nc(NCc2ccccc2)c2ccccc2n1 | 6.7 | 2 | 3.4 | – |
| CC(C)Nc1nc(Nc2ccccc2)c2ccccc2n1 | 12 | 1.9 | 6.3 | – |
| Clc1ccc(CNc2nc(NCc3ccccc3)c3ccccc3n2)cc1 | 3.2 | 0.61 | 5.2 | concentration at 12 h [4]: 8.51 µM; Activity (Mus musculus [5]): Toxic; Activity (Mus musculus [6]): Non-toxic; Cmax (Plasma): 1.4 µM; Tmax [7]: 0.5 h; Cmax (Spleen): 26.6 µM; Vd/F [8]: 22.3 L/kg; t1/2 (Liver [9]): 1.47 h; concentration at 12 h [10]: 11.4 µM; half-life [11]: 9.3 h; AUC(0-inf) [12]: 15.7 µM·h; Cmax (Liver [13]): 25.3 µM; inhibition in vivo at 10 mg/kg/day (Leishmania donovani [14]): 12% |
| Clc1ccc(CNc2nc(NCc3ccccc3)nc3ccccc23)cc1 | 4.6 | 0.82 | 5.6 | – |
| Cc1ccc(CNc2nc(NCc3ccccc3)c3ccccc3n2)cc1 | 4.5 | 0.89 | 5.1 | – |
| Cc1ccc(CNc2nc(NCc3ccccc3)nc3ccccc23)cc1 | 2.1 | 0.39 | 5.4 | – |
| COc1ccc(CNc2nc(NCc3ccccc3)c3ccccc3n2)cc1 | 4.1 | 0.72 | 5.7 | – |
| COc1ccc(CNc2nc(NCc3ccccc3)nc3ccccc23)cc1 | 5.2 | 2.5 | 2.1 | – |
| CNc1nc(NCc2ccccc2)nc2ccccc12 | 15 | – | 100 | – |
| c1ccc(CNc2nc(OCc3ccccc3)c3ccccc3n2)cc1 | 3.3 | 0.65 | 5.1 | – |
| c1ccc(CNc2nc(-c3ccccc3)c3ccccc3n2)cc1 | – | > 10 | – | – |
| Cc1ccccc1-c1nc(NCc2ccccc2)nc2ccccc12 | – | > 10 | – | – |
| Cc1ccccc1-c1nc(NCc2ccccc2)c2ccccc2n1 | – | > 10 | – | – |
| CCNc1nc(NC)c2ccccc2n1 | – | > 25 | – | – |
| C[C@@H]1[C@H](O)[C@@H](C)/C=C/C=C/C=C/C=C/C=C/C=C/C=C/[C@H](O[C@@H]2O[C@H](C)[C@@H](O)[C@H](N)[C@@H]2O)C[C@@H]2O[C@](O)(C[C@@H](O)C[C@@H](O)[C@H](O)CC[C@@H](O)C[C@@H](O)CC(=O)O[C@H]1C)C[C@H](O)[C@H]2C(=O)O [AMPHOTERICIN B] | – | 0.041 | – | – |
| CCCCCCCCCCCCCCCCOP(=O)([O-])OCC[N+](C)(C)C [MILTEFOSINE] | – | – | – | inhibition in vivo at 10 mg/kg/day (Leishmania donovani [14]): 93.6% |
| COc1cc([C@@H]2c3cc4c(cc3[C@H](O)[C@H]3COC(=O)[C@H]23)OCO4)cc(OC)c1OC [PODOFILOX] | 0.021 | – | – | – |
